Laboratory results: ChEMBL document CHEMBL1149895, “Steroids and flavonoids from Physalis alkekengi var. franchetii and their inhibitory effects on nitric oxide production” (J Nat Prod, 2008)

Tested on: RAW264.7
Test: Inhibition of LPS-induced nitric oxide production in mouse RAW264.7 cells assessed as nitrite formation
Format: functional, cell-based
Procedure, shortened: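 RAW 264.7 cells in RPMI 1640 with 10% heat-inactivated FBS, penicillin and streptomycin, seeded at 1 × 10^5 cells/well and allowed to adhere 2 h at 37 °C in 5% CO2. LPS 1 µg/mL with or without compound (DMSO 0.2% v/v final) for 24 h. Supernatant nitrite read by Griess reagent against a 0–100 µM sodium nitrite line. Inhibition taken relative to LPS-only and untreated wells. Triplicate, mean ± SD of three independent experiments.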

IC50 [µM]	Compound
17.1	C[C@@H]1C(=O)O[C@@H]2C[C@@]1(C)[C@@H]1C(=O)[C@]3(O)O[C@]14[C@@]2(C)OC(=O)[C@@]4(O)CC[C@H]1[C@H]3[C@H](O)C=C2CC=CC(=O)[C@@]21C [PHYSALIN O]
64	C[C@]12C(=O)C[C@H](O)C=C1C=C[C@@H]1[C@@H]2CC[C@]2(O)C(=O)O[C@@]3(C)[C@H]4C[C@]5(C)[C@@H](CO[C@@]16O[C@@]32[C@H]5C6=O)C(=O)O4 [ISOPHYSALIN G]
75.7	C[C@]12C(=O)C[C@@H](O)C=C1C=C[C@@H]1[C@@H]2CC[C@]2(O)C(=O)O[C@@]3(C)[C@H]4C[C@]5(C)[C@@H](CO[C@@]16O[C@@]32[C@H]5C6=O)C(=O)O4 [PHYSALIN Z]
84	CO[C@H]1C=C2C=C[C@@H]3[C@H](CC[C@]4(O)C(=O)O[C@@]5(C)[C@H]6C[C@](C)([C@H](C)C(=O)O6)[C@H]6[C@@]3(O)C(=O)O[C@@]654)[C@@]2(C)C(=O)C1 [PHYSALIN I]
79.2	C[C@]12C(=O)C[C@@H](O)CC1=CC[C@@H]1[C@@H]2CC[C@]2(O)C(=O)O[C@@]3(C)[C@H]4C[C@]5(C)[C@@H](CO[C@@]16O[C@@]32[C@H]5C6=O)C(=O)O4 [PHYSALIN Y]

The next lines start with the molecule.

Compound	IC50 [µM]
C[C@]12C(=O)C=CCC1=CC[C@@H]1[C@@H]2CC[C@]2(O)C(=O)O[C@@]3(C)[C@H]4C[C@]5(C)[C@@H](CO[C@@]16O[C@@]32[C@H]5C6=O)C(=O)O4 [PHYSALIN B]	0.84
C=C1C(=O)O[C@@H]2C[C@@]1(C)[C@@H]1C(=O)[C@]3(O)O[C@]14[C@@]2(C)OC(=O)[C@@]4(O)CC[C@H]1[C@H]3[C@H](O)C=C2CC=CC(=O)[C@@]21C [PHYSALIN A]	2.57
COc1cc(O)c2c(=O)c(O)c(-c3ccc(OC)c(O)c3)oc2c1 [OMBUINE]	2.23
C[C@@]12C[C@H]3OC(=O)[C@@H]1CO[C@]14O[C@]5([C@H]2C1=O)[C@@](O)(CC[C@H]1[C@H]4C[C@H]2O[C@]24CC=CC(=O)[C@]14C)C(=O)O[C@@]35C [PHYSALIN F]	0.33
O=c1cc(-c2ccc(O)c(O)c2)oc2cc(O)cc(O)c12 [LUTEOLIN]	7.39
C[C@]12CCC(=O)C=C1CC[C@@H]1[C@@H]2[C@@H](O)C[C@@]2(C)[C@H]1CC[C@]2(O)C(=O)CO [HYDROCORTISONE]	64.3
